According to ChEMBL document CHEMBL5370545 (Eur J Med Chem, 2023):

What was measured:
HT-29 = experiment: Cytotoxicity against human HT-29 cells expressing heterozygous BRAF V600E mutant assessed as cell growth measured after 7 days of treatment by crystal violet assay; assay type: functional, cell-based; conditions: HT-29, 168 h
In short: (§1)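 Cells seeded in 12-well plates: 8505C at 3 × 10^3, C32 at 10^4, HT29 at 5 × 10^3. Treated 24 h later with a dose series or DMSO vehicle for 7 days. Fixed in 4% PFA and stained with 0.1% crystal violet in 20% methanol. Destained with 10% acetic acid and read at 590 nm. Normalised to vehicle; mean ± SEM of three independent experiments.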

[1] = Cytotoxicity against human cells expressing heterozygous BRAF V600E mutant assessed as cell growth measured after 7 days of treatment by crystal violet assay; conditions: 168 h
C32 = experiment: Cytotoxicity against human C32 cells expressing heterozygous BRAF V600E mutant assessed as cell growth measured after 7 days of treatment by crystal violet assay; assay type: functional, cell-based; conditions: C32, 168 h; in short: as §1
8505C = experiment: Cytotoxicity against human 8505C cells expressing homozygous BRAF V600E mutant assessed as cell growth measured after 7 days of treatment by crystal violet assay; assay type: functional, cell-based; conditions: 168 h; in short: as §1
[2] = tested on: Serine/threonine-protein kinase B-raf (Homo sapiens), P15056 [V600E]; experiment: Displacement of Vemurafenib from BRAF V600E mutant in human WM278 cells assessed as increase in cyno-fluorescence measured after 90 mins by flow cytometry based displacement assay; assay type: cell-based
In short: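 Without washing, the Cy5 probe was added at 0, 0.05, 0.2, 1 and 2 µM for 90 min more. Cells were washed three times with medium (15 min each), imaged live, detached, and cell-associated Cy5 fluorescence was quantified by flow cytometry.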

[3] = molecular target: Serine/threonine-protein kinase B-raf (Homo sapiens, UniProt P15056, V600E); experiment: biochemical
[4] = Chemical stability of compound in cell culture medium at 100 uM at acidic pH measured for 2 to 48 hrs by reverse phase HPLC chromatographic analysis; assay type: physicochemical; conditions: time 2-48 hrs
In short: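 Incubated at 100 µM, 37 °C, in phenol red-free DMEM High Glucose at pH 5, 7.4 or 8 for up to 48 h (2–48 h). Aliquots taken at each time point and analysed by RP-HPLC with a 35 min 0.1% TFA water/acetonitrile gradient. Chromatographic profile and 640/330 nm peak-area ratio followed.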

[5] = Drug uptake in human Hela cells assessed as fluorescent signal at 0.5 uM measured after 48 hrs by fluorescence microscopy; assay type: ADME, cell-based
In short: (§2)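 A375 and HeLa cells seeded at 3 × 10^4 and treated 24 h later with 0.5 µM compound or DMSO vehicle for 48 h. Washed with PBS, fixed in 4% formaldehyde for 10 min at room temperature, and stained with DAPI and phalloidin. Cy5 signal imaged by inverted fluorescence microscopy.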

[6] = Stability of compound in foetal bovine serum at 100 uM measured for 2 to 48 hrs by reverse phase HPLC chromatographic analysis; assay type: ADME, cell-free, Bos taurus; conditions: cattle, time 2-48 hrs
In short: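 Held at 100 µM in foetal bovine serum at 37 °C for up to 48 h (2–48 h). Each aliquot diluted 1:10 in pH 7.4 culture medium before RP-HPLC with a 35 min 0.1% TFA water/acetonitrile gradient. Chromatographic profile monitored.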

[7] = Drug uptake in human A-375 cells harboring BRAF V600E mutant assessed as fluorescent signal at cytoplasm at 0.5 uM measured after 48 hrs by fluorescence microscopy; assay type: ADME, cell-based; conditions: a-375, 48 h; in short: as §2

Serine/threonine-protein kinase B-raf (Homo sapiens), P15056 [V600E], sequence (P15056 whole entry V600E): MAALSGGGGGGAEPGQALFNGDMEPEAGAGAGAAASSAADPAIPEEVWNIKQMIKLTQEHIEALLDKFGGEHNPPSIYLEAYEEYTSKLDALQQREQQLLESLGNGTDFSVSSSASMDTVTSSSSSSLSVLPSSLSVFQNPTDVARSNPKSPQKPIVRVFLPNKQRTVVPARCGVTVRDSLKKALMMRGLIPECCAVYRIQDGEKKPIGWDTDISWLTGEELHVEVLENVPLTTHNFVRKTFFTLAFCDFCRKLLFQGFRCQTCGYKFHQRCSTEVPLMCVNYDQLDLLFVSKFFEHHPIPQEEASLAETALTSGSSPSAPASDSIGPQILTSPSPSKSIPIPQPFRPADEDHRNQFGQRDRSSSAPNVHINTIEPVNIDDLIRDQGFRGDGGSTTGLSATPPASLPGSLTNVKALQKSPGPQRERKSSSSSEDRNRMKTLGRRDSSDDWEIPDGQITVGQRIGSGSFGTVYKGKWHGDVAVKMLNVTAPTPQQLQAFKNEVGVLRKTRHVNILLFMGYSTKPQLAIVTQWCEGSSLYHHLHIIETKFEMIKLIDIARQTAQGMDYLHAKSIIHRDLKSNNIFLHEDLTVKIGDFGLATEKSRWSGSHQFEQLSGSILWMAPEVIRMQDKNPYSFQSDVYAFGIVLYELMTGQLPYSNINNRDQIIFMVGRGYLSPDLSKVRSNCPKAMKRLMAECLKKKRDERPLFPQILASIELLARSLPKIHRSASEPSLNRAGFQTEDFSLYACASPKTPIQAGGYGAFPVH
Serine/threonine-protein kinase B-raf, sequence (P15056 2-766 V600E limits assumed): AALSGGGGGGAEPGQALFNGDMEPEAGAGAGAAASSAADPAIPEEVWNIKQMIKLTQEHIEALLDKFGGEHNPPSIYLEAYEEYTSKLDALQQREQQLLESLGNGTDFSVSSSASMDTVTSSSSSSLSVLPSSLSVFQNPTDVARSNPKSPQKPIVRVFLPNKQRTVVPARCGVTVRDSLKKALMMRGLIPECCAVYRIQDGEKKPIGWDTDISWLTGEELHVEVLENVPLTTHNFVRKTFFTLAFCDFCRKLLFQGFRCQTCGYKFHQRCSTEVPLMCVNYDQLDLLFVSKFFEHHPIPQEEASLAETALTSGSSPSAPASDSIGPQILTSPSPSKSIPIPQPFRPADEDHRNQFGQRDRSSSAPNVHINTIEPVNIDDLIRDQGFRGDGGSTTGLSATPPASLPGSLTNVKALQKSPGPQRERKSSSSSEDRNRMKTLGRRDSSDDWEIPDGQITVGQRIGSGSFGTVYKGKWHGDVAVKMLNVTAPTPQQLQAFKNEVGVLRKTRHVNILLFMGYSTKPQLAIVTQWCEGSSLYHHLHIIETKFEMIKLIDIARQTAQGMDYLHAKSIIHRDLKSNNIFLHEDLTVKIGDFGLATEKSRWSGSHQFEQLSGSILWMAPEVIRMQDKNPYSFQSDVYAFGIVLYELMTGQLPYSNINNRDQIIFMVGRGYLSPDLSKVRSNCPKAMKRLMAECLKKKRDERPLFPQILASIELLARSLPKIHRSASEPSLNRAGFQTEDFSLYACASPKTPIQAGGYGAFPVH

`CCCS(=O)(=O)Nc1ccc(F)c(C(=O)c2c[nH]c3ncc(-c4ccc(N)cc4)cc23)c1F` gave an IC50 (HT-29) of 27 nM, an IC50 [1] of 15 nM and an IC50 (C32) of 12 nM. For the same molecule, the IC50 (8505C) was 620 nM.
For `CCCS(=O)(=O)Nc1ccc(F)c(C(=O)c2c[nH]c3ncc(-c4ccc(NC(=O)COCCOCCNC(=O)CCCCC[N+]5=C(/C=C/C=C/C=C6\N(C)c7ccccc7C6(C)C)C(C)(C)c6ccccc65)cc4)cc23)c1F.O=C([O-])C(F)(F)F`, the Activity [2] was “Dose-Dependent Effect”, the IC50 (HT-29) was 340 nM and the Kd [3] was 13 nM. For the same molecule, the IC50 [1] was 570 nM, the Stability [4] was “Unstable” and the Drug uptake [5] was “Not Active”. For the same molecule, the Stability [6] was “Stable”, the Drug uptake [7] was “Active” and the IC50 (C32) was 630 nM. It also gave an IC50 (8505C) of 2500 nM.
`CCCS(=O)(=O)Nc1ccc(F)c(C(=O)c2c[nH]c3ncc(-c4ccc(Cl)cc4)cc23)c1F` [VEMURAFENIB] gave an IC50 (HT-29) of 49 nM, an IC50 [1] of 150 nM and an IC50 (C32) of 84 nM. It also gave an IC50 (8505C) of 2940 nM.
